Measured values taken from publication PMC11031320 (Cell chemical biology, 2024).
Entries after “also recorded” stand apart in the source; their conditions may differ. Read-outs that look alike come from different tables or passages of the source.

Key:
[1] = molecular target: T1, PfHsp90 (Plasmodium falciparum, UniProt Q8IC05); test: FITC-geldanamycin competitive binding assay
[2] = system: PfHsp90; test: FITC-geldanamycin competitive binding assay; settings: ratio of HsHsp90 to PfHsp90 affinity
[3] = system: P. berghei ANKA; test: Liver stage parasite load in HuH7 cells; format: cell-based, Plasmodium berghei; settings: for EC50: Plasmodium berghei, Huh-7, 44 h, read-out: EC50, liver stage P. berghei; for relative P. berghei parasite load in HuH7 cells: at ~30 μM
[4] = molecular target: T2, HsHsp90 (Homo sapiens, UniProt P07900); test: FITC-geldanamycin competitive binding assay
[5] = molecular target: HsHsp90 NBD E25D/K112R (Homo sapiens, UniProt P07900, E25D/K112R); test: FITC-GA competition, salt bridge double mutant HsHsp90 NBD; format: binding
[6] = system: HsHsp90 NBD L122I/G125S/A126G and Q23N; test: FITC-GA competition, other HsHsp90 NBD variants; format: binding, human; settings: compared to WT HsHsp90 NBD
How it was run: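 Fluorescence polarization displacement of 1.0 nM FITC-geldanamycin from each His-tagged human Hsp90 NBD variant (25 nM). Buffer was 20 mM HEPES pH 7.3, KCl, MgCl2, Na2MoO4, DTT, 0.01% NP-40. Test compound was dosed at 0–10 μM with 1% final DMSO. Plates were held overnight at 4 °C in the dark, then read at Ex 480/Em 535. Percent bound was normalized to protein-only and protein-free tracer controls. At least 4 independent determinations.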

[7] = molecular target: wild-type (WT) HsHsp90 nucleotide-binding domain (NBD) (Homo sapiens, UniProt P07900); test: FITC-GA competition, wild-type HsHsp90 nucleotide-binding domain
[8] = system: HuH7 cells; test: HuH7 host cell viability; format: cell-based, human; settings: at 10 μM
[9] = system: P. falciparum 3D7; test: Asexual blood stage parasite inhibition assay; format: cell-based; settings: Plasmodium falciparum, 3D7, 72 h, read-out: EC50, blood stage P. falciparum 3D7
How it was run: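 Ring-stage 3D7 cultures (2% parasitemia, 1% hematocrit) were exposed to test compound at 0–50 μM (0.5% DMSO) for 72 h at 37 °C under 3% O2/5% CO2/92% N2. Controls were DMSO and quinacrine (1 μM). Cells were lysed in saponin/Triton X-100 buffer with 10X SYBR Green I and stained 24 h at RT in the dark. Fluorescence was read at Ex 485/Em 535 and normalized to controls. 2–3 replicates, 2–4 independent experiments.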

[10] = system: P. falciparum proteasome; format: biochemical, Plasmodium falciparum
[11] = molecular target: T2, HsHsp90; settings: read-out: Kd of FITC-GA to full-length HsHsp90; cited from earlier work
[12] = molecular target: T1, PfHsp90; settings: cited from earlier work
[13] = system: 20S particles; test: Native gel in-gel Suc-LLVY-AMC hydrolysis, 20S band after SDS activation; format: cell-based, Plasmodium falciparum
[14] = system: 26S proteasome; test: Native gel in-gel Suc-LLVY-AMC hydrolysis, 26S band; format: cell-based, Plasmodium falciparum
[15] = system: P. falciparum gametocytes (NF54 peg4-tdTomato); test: Gametocyte inhibition assay; format: cell-based; settings: Plasmodium falciparum
[16] = lysate treated with epoxomicin vs DMSO
[17] = 10 μM, 3 hours, cycloheximide 50 μM co-treatment
[18] = NF54, 24 h, read-out: early gametocyte viability
[19] = NF54, 240 h, read-out: late gametocyte viability

CCOC(=O)NCc1ccc(-n2c(-c3cc(C(C)C)c(O)cc3O)n[nH]c2=S)cc1 [BX-2819]
Ki [1]: 24 ± 4.4 nM
displacement of FITC-GA from PfHsp90 ([1]; BX-2819 10 μM): displaces FITC-GA
selectivity to PfHsp90 over HsHsp90 [2]: 2.0 fold
EC50 [3]: 1500 ± 410 nM
relative P. berghei parasite load in HuH7 cells [3]: near zero
Ki [4]: 49 ± 4.3 nM
Ki [5]: 13 ± 2.5 nM
change in affinity for other HsHsp90 NBD constructs [6]: unaltered
Ki [7]: 19 ± 4 nM
decrease of HuH7 viability [8]: ≤ 50%
EC50 [9]: 740 ± 34 nM
reaction rate compared to DMSO control ([10]; 100 μM BX-2819 with 3 μM purified PfHsp90): not different from the DMSO control
Suc-LLVY-AMC hydrolysis in PfHsp90-treated samples ([10]; BX-2819 10–100 μM with PfHsp90 3 μM): reduced hydrolysis in a dose-dependent manner; also recorded: negated the increased rate

CO[C@H]1/C=C\C=C(/C)C(=O)NC2=CC(=O)C(NCCCCCCNC(=S)Nc3ccc(-c4c5ccc(=O)cc-5oc5cc(O)ccc45)c(C(=O)O)c3)=C(C[C@@H](C)C[C@H](OC)[C@H](O)[C@@H](C)/C=C(\C)[C@@H]1OC(N)=O)C2=O [FITC-GA]
Kd [11]: 23 nM
Kd ([12]; read-out: Kd of FITC-GA to full-length PfHsp90): 42 nM

CC[C@@H](C)Nc1cc(C(=O)NC2C[C@H]3CC[C@@H](C2)N3c2ccc(C(=O)C3CC3)cn2)c(C)cc1C(N)=O (stereo partly drawn) [XL888]
Ki [1]: 27 ± 7.8 nM
selectivity to PfHsp90 over HsHsp90 [2]: 4.8 fold
EC50 [3]: 240 ± 45 nM
relative P. berghei parasite load in HuH7 cells [3]: near zero
Ki [4]: 130 ± 30 nM
Ki [5]: 9.6 ± 1.6 nM
improvement in affinity to E25D/K112R double mutant compared to WT HsHsp90 NBD [5]: 7 fold
change in affinity for other HsHsp90 NBD constructs [6]: no significant differences
Ki [7]: 68 ± 23 nM
decrease of HuH7 viability [8]: ≤ 50%
EC50 [9]: 330 ± 110 nM

CC(C)C[C@H](NC(=O)[C@H](Cc1ccccc1)NC(=O)c1cnccn1)B(O)O [bortezomib]
Suc-LLVY-AMC hydrolysis in P. falciparum lysate ([10]; bortezomib 25 μM, 180 min, compared to DMSO): significantly reduced; also recorded: decreased total hydrolysis

CC[C@H](C)[C@H](NC(=O)[C@H]([C@@H](C)CC)N(C)C(C)=O)C(=O)N[C@H](C(=O)N[C@@H](CC(C)C)C(=O)[C@@]1(C)CO1)[C@@H](C)O [epoxomicin]
activated 20S band [13, 16]: reduced
26S band [14, 16]: reduced

COC1=C2C[C@@H](C)C[C@H](OC)[C@H](O)[C@@H](C)/C=C(\C)[C@H](OC(N)=O)[C@@H](OC)/C=C\C=C(/C)C(=O)NC(=CC1=O)C2=O [geldanamycin]
latent 20S particles (after activation) compared to DMSO control [13, 17]: 158%
viability at 1 µM [15, 18]: 37%
viability at 10 µM [15, 18]: 16%
viability at 1 µM [15, 19]: 71%
viability at 10 µM [15, 19]: 56%
proportion of active 26S proteasomes compared to DMSO control [14, 17]: 63%

COc1ccc2c(c1)[nH]c1c(C)nccc12 [harmine]
affinity [12]: micromolar
